# Results gathered from unrelated publications.
# Target: Serine/threonine-protein kinase N2 (PKN2, Homo sapiens, UniProt Q16513)
Compound,assay,setting,remaining binding [%]
O=C(NCCCN1CCOCC1)c1ccc(Nc2nccc(-c3cc4ccccc4s3)n2)cc1,"binding, competition with immobilised ligand",1 µM,53
CNC(=O)[C@@H]1CC[C@@H](n2c(-c3ccc4cnccc4c3)nc3ccc(C(=O)NCc4cccc(C(N)=O)c4)cc32)C1,"binding, competition with immobilised ligand",1 µM,94
O=C1NC(c2ccccn2)Sc2ccccc21 (stereo not shown),"cell-free assay, competition with immobilised ligand",1 µM,100
CN(C)c1nccc(-c2cnn3ncccc23)n1,binding,1 µM,100
COc1ncc2cc3ccccc3nc2c1C#N,"cell-free assay, competition with immobilised ligand",5 µM,80
C[C@H]1CCN(c2nccc(-c3cnn4ncccc34)n2)C1,binding,1 µM,95
O=C(c1ccc(Nc2ncc(Cl)c(-c3cc4ccccc4s3)n2)cc1)N1CCC(N2CCCC2)CC1,"binding, competition with immobilised ligand",1 µM,11
O=C(NCc1ncc(C(F)(F)F)cc1Cl)c1ccc2c(c1)C1(CCS(=O)(=O)CC1)[C@@H](C1CC1)N2S(=O)(=O)c1ccc(F)cc1,"cell-free assay, competition with immobilised ligand",1 µM,68
CC1CCCN1c1nccc(-c2cnn3ncccc23)n1 (stereo not shown),binding,1 µM,89
C[C@@H]1CN(c2cc(-c3nn(C)c4ccc(OC5(C)CC5)cc34)ncn2)C[C@H](C)O1,"cell-free assay, competition with immobilised ligand",1 µM,100
COc1ccnn2ncc(-c3ccnc(N(C)C)n3)c12,binding,1 µM,87
CN(C)C(=O)Cn1cc(-c2nc(C3(c4ccc(-c5cnc(N)nc5)cc4)CC3)no2)cn1,"cell-free assay, competition with immobilised ligand",1 µM,77
c1cncc(-c2cccc(Nc3nccc(NC4CCCCC4)n3)c2)c1,"binding, competition with immobilised ligand",10 µM,43
CN(C)c1ncc(F)c(-c2cnn3ncccc23)n1,binding,1 µM,100
Cc1cnc(Nc2ccc(C(=O)N3CCC(N4CCCC4)CC3)cc2)nc1-c1cc2ccccc2s1,"binding, competition with immobilised ligand",1 µM,21
CCN1CCN(Cc2ccc(C(=O)Nc3ccc(C)c(Oc4ccc5c(c4)CC(=O)N5)c3)cc2C(F)(F)F)CC1,"binding, competition with immobilised ligand",1 µM,100
C[C@H](c1ccc(F)cc1)N(Cc1cccc(C(=O)O)c1)C(=O)c1cnc2ccccc2c1,"cell-free assay, competition with immobilised ligand",1 µM,86
O=C(NCC1CCOCC1)c1n[nH]cc1NC(=O)c1c(F)cccc1F,"binding, competition with immobilised ligand",1 µM,89
O=C(NCCCC1CCCCC1)c1ccc(CNC(=O)c2cnn(-c3ccccc3)c2C(F)(F)F)cc1,"cell-free assay, competition with immobilised ligand",0.1 µM,100
CN(C)c1nccc(-c2cnc3ncccn23)n1,binding,1 µM,93
Cc1c(NC(=O)c2cc(C(N)=O)nc3cc(F)ccc23)c(C(F)(F)F)nn1Cc1ccc(C#N)cc1,"cell-free assay, competition with immobilised ligand",1 µM,81
N[C@H]1CCN(c2nccc(-c3cnn4ncccc34)n2)C1,binding,1 µM,71
